How the values were obtained:
[1] = biological target: T1, 5-hydroxytryptamine receptor 2C (Rattus norvegicus, UniProt P08909); test: Binding affinity towards 5-hydroxytryptamine 1C receptor from frontal cortical regions of male Sprague-Dawley rat homogenates, using [3H]mesulergine as radioligand
T1 sequence (P08909 whole entry): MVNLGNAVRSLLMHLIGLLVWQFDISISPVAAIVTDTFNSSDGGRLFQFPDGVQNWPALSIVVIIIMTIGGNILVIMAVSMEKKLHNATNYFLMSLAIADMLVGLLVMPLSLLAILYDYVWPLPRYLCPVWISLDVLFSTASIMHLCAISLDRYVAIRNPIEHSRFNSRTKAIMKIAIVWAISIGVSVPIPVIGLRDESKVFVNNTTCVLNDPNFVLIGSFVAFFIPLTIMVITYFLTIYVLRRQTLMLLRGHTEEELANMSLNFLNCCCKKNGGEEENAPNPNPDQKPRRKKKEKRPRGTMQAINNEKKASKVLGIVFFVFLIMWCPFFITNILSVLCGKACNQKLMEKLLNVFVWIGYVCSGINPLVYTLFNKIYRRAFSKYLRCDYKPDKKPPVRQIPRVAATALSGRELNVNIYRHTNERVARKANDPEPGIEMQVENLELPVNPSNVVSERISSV
Summary of the method: (§1)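 Male Sprague–Dawley rat frontal cortex membranes were washed in Tris/EDTA/MgCl2 pH 7.4 with a 37 °C preincubation and resuspended with ascorbate and pargyline. Each tube held 10 mg wet tissue, 1 nM [3H]mesulergine and 100 nM spiperone to block 5-HT2 sites. Nonspecific binding was set with 1 μM mianserin. Tubes were incubated 15 min at 37 °C, in triplicate, then filtered. Ki = IC50/(1+D*/KD*).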

[2] = biological target: Serotonin 2 (5-HT2) receptor (Rattus norvegicus) (UniProt P30994+P08909+P14842); test: 5-HT1C selectivity was defined as the ratio between Ki(5-HT2)/Ki(5-HT1C); format: protein assay
Summary of the method: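 Ratio of Ki values from rat frontal cortex competition assays. For 5-HT2: 0.4 nM [3H]ketanserin, with 1 μM cinanserin nonspecific. For 5-HT1C: 1 nM [3H]mesulergine plus 100 nM spiperone, with 1 μM mianserin nonspecific. Both were run 15 min at 37 °C in triplicate. Ki = IC50/(1+D*/KD*).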

[3] = biological target: T2, Serotonin 2 (5-HT2) receptor (Rattus norvegicus, UniProt P30994+P08909+P14842); test: Binding affinity towards 5-hydroxytryptamine 2 receptor from frontal cortical regions of male Sprague-Dawley rat homogenates, using [3H]ketanserin as radioligand
Summary of the method: (§2)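 Male Sprague–Dawley rat frontal cortex membranes were washed in 50 mM Tris, 0.5 mM EDTA, 10 mM MgCl2, pH 7.4, and resuspended with 0.1% ascorbate and 10^-6 M pargyline. Each tube held 5 mg wet tissue and 0.4 nM [3H]ketanserin. Nonspecific binding was set with 1.0 μM cinanserin. Tubes were incubated 15 min at 37 °C, in triplicate, then filtered on PEI-soaked glass fiber. Ki came from IC50 via Cheng–Prusoff, using the saturation KD.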

[4] = biological target: T1, 5-hydroxytryptamine receptor 2C; test: Compound was tested for binding affinity towards 5-hydroxytryptamine 1C receptor from frontal cortical regions of male Sprague-Dawley rat homogenates, using [3H]mesulergine as radioligand; summary of the method: as §1
[5] = biological target: T2, Serotonin 2 (5-HT2) receptor; test: Compound was tested for binding affinity towards 5-hydroxytryptamine 2 (5-hydroxytryptamine-2) receptor from frontal cortical regions of male Sprague-Dawley rat homogenates, using [3H]-ketanserin as radioligand; summary of the method: as §2

Chain of Serotonin 2 (5-HT2) receptor (Rattus norvegicus) (P14842 whole entry, looked up, one chain of several): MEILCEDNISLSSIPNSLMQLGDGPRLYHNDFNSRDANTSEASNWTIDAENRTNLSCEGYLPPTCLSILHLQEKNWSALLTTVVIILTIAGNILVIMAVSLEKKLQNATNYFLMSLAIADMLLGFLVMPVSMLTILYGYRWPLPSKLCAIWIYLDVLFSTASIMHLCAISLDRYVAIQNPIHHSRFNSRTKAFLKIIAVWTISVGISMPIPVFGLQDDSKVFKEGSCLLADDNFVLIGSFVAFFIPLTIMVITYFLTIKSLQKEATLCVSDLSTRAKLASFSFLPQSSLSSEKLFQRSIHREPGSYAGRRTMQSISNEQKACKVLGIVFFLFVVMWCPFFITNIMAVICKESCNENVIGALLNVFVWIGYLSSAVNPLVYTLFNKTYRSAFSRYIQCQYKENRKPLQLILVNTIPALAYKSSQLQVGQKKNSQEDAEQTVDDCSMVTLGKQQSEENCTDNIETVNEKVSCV
Chain of Serotonin 2 (5-HT2) receptor (Rattus norvegicus) (P30994 whole entry, looked up, one chain of several): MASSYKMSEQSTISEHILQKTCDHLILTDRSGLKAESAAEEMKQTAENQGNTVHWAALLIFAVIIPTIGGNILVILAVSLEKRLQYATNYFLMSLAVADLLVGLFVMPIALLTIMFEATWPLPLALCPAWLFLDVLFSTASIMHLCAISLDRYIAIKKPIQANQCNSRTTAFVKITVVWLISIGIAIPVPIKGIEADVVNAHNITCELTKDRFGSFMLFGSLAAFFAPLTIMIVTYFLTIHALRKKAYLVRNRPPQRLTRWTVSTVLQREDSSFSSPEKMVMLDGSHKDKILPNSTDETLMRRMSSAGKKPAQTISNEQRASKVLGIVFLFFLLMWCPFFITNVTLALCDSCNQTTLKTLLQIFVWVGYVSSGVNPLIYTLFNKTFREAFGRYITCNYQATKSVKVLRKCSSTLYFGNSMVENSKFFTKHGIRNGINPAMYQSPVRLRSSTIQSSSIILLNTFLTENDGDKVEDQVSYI

Row | SMILES | Ki [1] [nM] | Selectivity [2] | Ki [3] [nM] | Ki [4] [nM] | Ki [5] [nM]
1 | CCOc1cc(OC)c(CC(C)N)cc1OC (stereo unspecified) | 2300 | 1 |  |  | 
2 | COc1cc(I)ccc1CC(C)N (stereo unspecified) | 130 | 5 | 580 |  | 
3 | CCCc1cc(OC)c(CC(C)N)cc1OC (stereo unspecified) | 14 | 5 |  |  | 
4 | CCCNC(C)Cc1cc(OC)c(Br)cc1OC (stereo unspecified) | > 10000 | < 1 | 2460 |  | 
5 | COc1ccc(OC)c(CC(C)N)c1 (stereo unspecified) | 1220 |  |  |  | 
6 | COc1cc(C)ccc1CCN | 110 | 7 | 825 |  | 
7 | CC(N)Cc1ccc(OC(=O)c2ccccc2)cc1 (stereo unspecified) |  |  |  | 1210 | 
8 | CCCc1ccc(CC(C)NC)cc1 (stereo unspecified) | 1930 | 1 | 2525 |  | 
9 | CCCOC(=O)c1cc(OC)c(CC(C)N)cc1OC (stereo unspecified) | > 10000 | < 1 |  |  | 
10 | COc1cc(Br)ccc1CC(C)N (stereo unspecified) | 100 | 8 | 830 |  | 
11 | CCCc1ccc(CC(C)N)cc1 (stereo unspecified) |  | 2 |  | 1250 | 2345
12 | COc1ccc(CC(C)N)c(OC)c1 (stereo unspecified) | 4480 | > 2 | > 10000 |  | 
13 | CCOc1ccc(CC(C)N)cc1 (stereo unspecified) |  |  | > 10000 | > 10000 | 
14 | Cc1ccc(CC(C)N)cc1 (stereo unspecified) |  |  |  | > 10000 | > 10000
15 | COc1cc(C)ccc1CC(C)N (stereo unspecified) | 610 | 2 | 1435 |  | 
16 | CCCCc1cc(OC)c(CC(C)N)cc1OC (stereo unspecified) | 26 | 2 |  |  | 
17 | CNC(C)Cc1ccc(C)cc1OC (stereo unspecified) | 1480 |  |  |  | 
18 | COc1cc(CC(C)N)c(OC)cc1I (stereo unspecified) | 30 | 0.6 |  |  | 
19 | COc1cc(Br)ccc1CCN | 220 | 5 | 1030 |  | 
20 | CC(N)Cc1ccc(Br)cc1 (stereo unspecified) | 1480 |  |  |  | 
21 | CNC(C)Cc1cc(OC)c(Br)cc1OC (stereo unspecified) | 98 | 1 | 80 |  | 
22 | COc1cccc(Br)c1CC(C)N (stereo unspecified) | 1560 | > 6 | > 10000 |  | 
